# Measured values reported in ChEMBL document CHEMBL1145092, “Soft antimicrobial agents: synthesis and activity of labile environmentally friendly long chain quaternary ammonium compounds” (J Med Chem, 2003).
# Columns and labels:
# Human alphaherpesvirus 1 [1] = assay: Tested for antiviral activity against HSV-1 at a concentration of 25 ug/mL after 2 hr of treatment at 37 degrees C; type: functional, herpes simplex virus
# Method in brief: (§1)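 HSV-1 strain MacIntyre stock (10^6.5–10^7.5 TCID50/100 µL) was mixed 1:1 with twofold compound dilutions made in RPMI-1640 with 2% FBS from a 1 mg/mL HBSS stock; concentrations are final. Mixtures were held 2 h at 37 °C, then diluted 10-fold to stop. Residual titer was measured on Vero monolayers by 10-fold dilutions in quadruplicate wells, scoring CPE daily for 5 days at 37 °C and 5% CO2. Titers were calculated by Reed–Muench as log10 TCID50/0.1 mL, mean of three, against a virus-plus-medium control.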
# Staphylococcus aureus [2] = assay: Minimum concentration required to inhibit Staphylococcus aureus ATCC 25923; type: functional
# Method in brief: (§2)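 Broth doubling-dilution MIC in Mueller Hinton broth against ATCC quality-control strains, incubated 24 h at 37 °C in ambient air. Poorly water-soluble compounds were dissolved in minimal DMSO. Values are in µg/mL.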
# Escherichia coli = assay: Minimum concentration required to inhibit Escherichia coli ATCC 25922; type: functional; method in brief: as §2
# Human alphaherpesvirus 1 [3] = assay: Tested for antiviral activity against HSV-1 at a concentration of 100 ug/mL after 2 hr of treatment at 37 degrees C; type: functional, herpes simplex virus; method in brief: as §1
# [4] = (§3) Half life (t1/2) was determined; type: ADME
# Method in brief: (§4)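 Hydrolytic stability: compound from a 0.1 mg/mL ethanol stock was spiked into 10 mM phosphate buffer, pH 6, and held at 60 °C (±0.2 °C). Periodic HPLC or LC-MS/MS analysis was run, and k_obs came from linear regression of peak integration (n = 3). Selected compounds were also tested in diluted (1:4) agar at 37 °C.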
# Human alphaherpesvirus 1 [5] = assay: Tested for antiviral activity against HSV-1 at a concentration of 6.25 ug/mL after 2 hr of treatment at 37 degrees C; type: functional, herpes simplex virus; method in brief: as §1
# Human alphaherpesvirus 1 [6] = assay: Tested for antiviral activity against HSV-1 at a concentration of 12.5 ug/mL after 2 hr of treatment at 37 degrees C; type: functional, herpes simplex virus; method in brief: as §1
# Enterococcus faecalis [7] = assay: Minimum concentration required to inhibit Enterococcus faecalis ATCC 29212; type: functional; method in brief: as §2
# Staphylococcus aureus [8] = assay: Tested for antibacterial activity against Staphylococcus aureus; type: functional
# Pseudomonas aeruginosa = assay: Minimum concentration required to inhibit Pseudomonas aeruginosa ATCC 27853; type: functional; method in brief: as §2
# Human alphaherpesvirus 1 [9] = assay: Tested for antiviral activity against HSV-1 at a concentration of 50 ug/mL after 2 hr of treatment at 37 degrees C; type: functional, herpes simplex virus; method in brief: as §1
# [10] = as §3; type: functional; method in brief: as §4
# Enterococcus faecalis [11] = assay: Minimum concentration required to inhibit enterococcus faecalis ATCC 29212; type: functional; method in brief: as §2
Structure (SMILES),Log TCID50 (Human alphaherpesvirus 1 [1]),MIC (Staphylococcus aureus [2]) [µg/mL],MLC (Staphylococcus aureus [2]) [µg/mL],MIC (Escherichia coli) [µg/mL],MLC (Escherichia coli) [µg/mL],Log TCID50 (Human alphaherpesvirus 1 [3]),Log t1/2 [4],Log TCID50 (Human alphaherpesvirus 1 [5]),Log TCID50 (Human alphaherpesvirus 1 [6]),MIC (Enterococcus faecalis [7]) [µg/mL],MLC (Enterococcus faecalis [7]) [µg/mL],Log 1/MIC (Staphylococcus aureus [8]),MIC (Pseudomonas aeruginosa) [µg/mL],MLC (Pseudomonas aeruginosa) [µg/mL],Log TCID50 (Human alphaherpesvirus 1 [9]),Log t1/2 [10],MIC (Enterococcus faecalis [11]) [µg/mL]
CCCCCCCCCCCC(=O)OCC[n+]1ccccc1.[Br-],6.73,< 6.25,50,25,100,1.63,0.33,7.03,6.8,2,100,-0.9,200,200,6.73,,
CCCCCCCCCCCCCCCC(=O)NCC[n+]1ccccc1.[Cl-],2.9,2,,60,,0.8,,6.47,6.07,7.5,,,250,,0.9,,
CCCCCCCCCCCCCCCCCC(=O)OCC[n+]1ccccc1.[Br-],2.9,1,2,500,500,1.3,0.9,6.9,6.1,8,8,0,250,250,1.63,,
CCCCCCCCCCCC(=O)OCC[N+](CCCC)(CCCC)CCCC,6.63,2,8,125,125,0.5,0.27,7,7,4,16,-0.3,500,1000,6,,
CCCCCCCCCCCC(=O)OC[n+]1ccccc1.[Cl-],,50,50,100,400,,,,,10,200,-1.51,3200,3200,,0.31,
CCCCCCCCCCCCNC(=O)C[n+]1ccccc1,5.4,4,4,125,125,1.5,0.92,,6.57,4,8,-0.6,125,125,1.5,,
CCCCCCCCCCCCCCCC(=O)OCC[n+]1ccccc1.[Br-],,1,1,32,32,,1.1,,,,8,0,250,1000,,,8
